# Calls of active or inactive are those of the source. The calls are words filed in the database; no cut-off is given here.
# Legend:
# Type in all cases: cell-based
# [1] = biological target: T1, Toll-like receptor 9 (Mus musculus) (UniProt Q9EQU3); assay: Inhibition of MyD88 recruitment to TLR9 in C57BL/6 mouse BMDM cells assessed as inhibition of CpG-induced p38 MAPK activity up to 90 mins
# T1 sequence (whole entry): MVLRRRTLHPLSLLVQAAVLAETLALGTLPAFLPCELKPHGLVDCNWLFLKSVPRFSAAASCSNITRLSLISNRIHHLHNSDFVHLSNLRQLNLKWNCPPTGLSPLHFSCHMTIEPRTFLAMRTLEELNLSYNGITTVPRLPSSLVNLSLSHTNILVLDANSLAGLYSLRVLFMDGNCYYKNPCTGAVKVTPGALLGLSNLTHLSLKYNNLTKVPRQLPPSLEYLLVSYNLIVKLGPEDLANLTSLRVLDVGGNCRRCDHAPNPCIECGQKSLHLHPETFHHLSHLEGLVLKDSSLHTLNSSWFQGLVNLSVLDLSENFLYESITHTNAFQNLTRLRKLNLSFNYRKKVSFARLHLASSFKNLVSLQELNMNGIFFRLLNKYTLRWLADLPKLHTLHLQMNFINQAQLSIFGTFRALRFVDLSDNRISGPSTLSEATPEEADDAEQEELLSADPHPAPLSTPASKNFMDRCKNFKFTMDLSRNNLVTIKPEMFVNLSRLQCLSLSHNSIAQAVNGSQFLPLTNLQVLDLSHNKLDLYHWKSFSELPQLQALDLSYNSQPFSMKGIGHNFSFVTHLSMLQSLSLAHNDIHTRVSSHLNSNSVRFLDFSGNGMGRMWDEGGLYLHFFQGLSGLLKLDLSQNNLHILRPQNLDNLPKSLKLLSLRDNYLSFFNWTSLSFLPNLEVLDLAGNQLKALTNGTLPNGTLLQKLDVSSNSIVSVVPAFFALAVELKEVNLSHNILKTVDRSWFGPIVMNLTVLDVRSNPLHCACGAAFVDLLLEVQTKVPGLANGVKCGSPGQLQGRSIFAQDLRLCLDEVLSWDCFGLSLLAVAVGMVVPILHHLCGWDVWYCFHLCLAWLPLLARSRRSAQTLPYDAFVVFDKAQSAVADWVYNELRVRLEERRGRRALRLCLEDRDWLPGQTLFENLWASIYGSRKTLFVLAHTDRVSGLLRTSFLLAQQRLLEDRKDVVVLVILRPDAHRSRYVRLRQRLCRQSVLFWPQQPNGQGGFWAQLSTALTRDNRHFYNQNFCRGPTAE
# Procedure, shortened: (§1)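 Bone marrow macrophages from C57BL/6 mice, grown in 70% growth medium (DMEM, 10% FBS) plus 30% L929-conditioned medium and given fresh medium 12-14 h before stimulation. Stimuli: IL-1 40 ng/ml, HKSA ~10^8 cfu/ml, pI:pC 50 μg/ml or CpG 10 μg/ml, ± compound at 10 μM (final) added from a 200x DMSO stock. IκBα and p38 profiled by immunoblot. Three independent experiments, quantitated and normalized.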
# [2] = biological target: T2, Interleukin-1 receptor type 1 (Mus musculus) (UniProt P13504); assay: Inhibition of MyD88 recruitment to IL-1R in C57BL/6 mouse BMDM cells assessed as inhibition of IL-1-induced IkappaBalpha degradation up to 90 mins by Western blot analysis; procedure, shortened: as §1
# T2 sequence (whole entry): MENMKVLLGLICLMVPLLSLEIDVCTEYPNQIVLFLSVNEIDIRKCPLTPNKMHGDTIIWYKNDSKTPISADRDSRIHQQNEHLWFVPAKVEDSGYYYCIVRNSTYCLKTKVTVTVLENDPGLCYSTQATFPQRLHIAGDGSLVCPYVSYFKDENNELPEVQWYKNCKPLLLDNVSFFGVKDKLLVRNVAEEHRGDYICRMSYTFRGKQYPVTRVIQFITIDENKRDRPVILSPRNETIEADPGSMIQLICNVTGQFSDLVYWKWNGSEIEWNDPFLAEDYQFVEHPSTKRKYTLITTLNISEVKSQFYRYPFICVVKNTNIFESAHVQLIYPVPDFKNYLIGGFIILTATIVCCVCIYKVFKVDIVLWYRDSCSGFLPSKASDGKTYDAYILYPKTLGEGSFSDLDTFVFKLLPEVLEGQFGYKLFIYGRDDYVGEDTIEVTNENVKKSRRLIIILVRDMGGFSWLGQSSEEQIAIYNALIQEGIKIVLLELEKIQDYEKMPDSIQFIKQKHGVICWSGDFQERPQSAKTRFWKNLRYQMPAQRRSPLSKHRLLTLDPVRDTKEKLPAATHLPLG
# [3] = biological target: T3, Inhibitor of nuclear factor kappa-B kinase subunit beta (Mus musculus) (UniProt O88351); assay: Inhibition of IKKbeta in C57BL/6 mouse BMDM cells assessed as inhibition of LPS-induced phosphorylation at 25 uM after 5 mins by Western blot analysis
# T3 sequence (whole entry): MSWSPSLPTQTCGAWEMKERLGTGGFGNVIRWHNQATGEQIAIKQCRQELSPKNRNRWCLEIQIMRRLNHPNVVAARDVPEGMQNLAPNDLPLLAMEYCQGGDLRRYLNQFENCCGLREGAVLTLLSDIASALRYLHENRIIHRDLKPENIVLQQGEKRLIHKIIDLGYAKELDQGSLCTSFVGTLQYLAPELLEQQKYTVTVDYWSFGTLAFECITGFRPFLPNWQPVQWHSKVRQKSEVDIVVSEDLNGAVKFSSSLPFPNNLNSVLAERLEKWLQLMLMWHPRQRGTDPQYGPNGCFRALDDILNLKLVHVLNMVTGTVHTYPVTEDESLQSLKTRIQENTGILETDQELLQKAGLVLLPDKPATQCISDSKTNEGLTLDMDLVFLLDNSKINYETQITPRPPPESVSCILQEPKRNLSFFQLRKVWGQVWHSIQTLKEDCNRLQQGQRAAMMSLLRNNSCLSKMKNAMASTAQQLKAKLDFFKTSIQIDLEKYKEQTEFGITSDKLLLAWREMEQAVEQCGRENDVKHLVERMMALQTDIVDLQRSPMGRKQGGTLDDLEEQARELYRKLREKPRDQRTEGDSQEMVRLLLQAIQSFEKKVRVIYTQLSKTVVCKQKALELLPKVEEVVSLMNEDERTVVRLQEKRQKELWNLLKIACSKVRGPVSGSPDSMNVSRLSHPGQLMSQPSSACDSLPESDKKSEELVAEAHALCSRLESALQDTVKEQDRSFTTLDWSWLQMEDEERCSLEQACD
# Procedure, shortened: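 C57BL/6 marrow-derived macrophages were cultured in 70% growth medium/30% L929-conditioned medium and refreshed 12-14 h before stimulation. Stimuli were TNF 40 ng/ml or LPS 100 ng/ml, ± compound at 25 μM from a 200x DMSO stock. Western blots tracked IKK, p38, IκBα and phospho-RelA. Results from three independent experiments were quantitated and normalized.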
smiles,measurement,setting,value
O=C(CCCCCN1C(=O)C=CC1=O)Oc1ccc2cc(C(C(=O)NCc3ccccc3)N(C(=O)Cc3ccc4c(c3)OCO4)C3CC3)ccc2c1 (stereo not drawn),inhibition,[1],inactive
same,inhibition,[2],Active
same,inhibition,[3],Active

# Reference: ChEMBL document CHEMBL2203171, “The use of small molecule probes to study spatially separated stimulus-induced signaling pathways” (Bioorg Med Chem Lett, 2012)
